Assay results published in ChEMBL document CHEMBL5724801, “EUbOPEN Chemogenomics Library - Multiplex” (2024).
Where “and” joins values, the source holds several entries; their conditions need not be identical. Identical values can stand only once.

Test system: HEK-293T
Test: Multiplex assay against HEK293T
Assay type: toxicity, cell-based
Conditions: human
Summary of the method: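 On a CQ1 microscope at 37°C and 5% CO2, live cells were imaged after compound addition. They had been stained at seeding with Hoechst33342, BioTracker Green Microtubule Cytoskeleton Dye, MitoTracker Red and Annexin V Alexa Fluor 680. CellPathfinder machine-learning gating assigned cells to Hoechst high-intensity objects or normal cells, normal cells to healthy, pyknosed or fragmented nuclei, and pyknosed cells to mitotic or apoptotic. Tubulin, mitochondrial-mass and membrane-permeability phenotypes are per cents of healthy-nucleus cells.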

[1] = 12 h, 1 µM, compound concentration 1 uM
[2] = 12 h, 10 µM, compound concentration 10 uM
[3] = 24 h, 1 µM, compound concentration 1 uM
[4] = 24 h, 10 µM, compound concentration 10 uM
[5] = 48 h, 1 µM, compound concentration 1 uM
[6] = 48 h, 10 µM, compound concentration 10 uM

For O=C(O)CCC/C=C\CC1C(O)CC(O)C1/C=C/C(O)COc1cccc(Cl)c1 (stereo not drawn) [CLOPROSTENOL], the “Population Apoptotic (%)” value [1] was 31% and 40%, the “Population Fragmented Nuclei (%)” value [1] was 7% and 6% and the “Population Healthy Nuclei (%)” value [1] was 81% and 80%. For the same compound, the “Population Hoechst High Intensity Objects (%)” value [1] was 9% and 7%, the “Population Membrane Permeable-Phenotype (%)” value [1] was 0% and the “Population Mitochondria Different-Phenotype (%)” value [1] was 44% and 56%. For the same compound, the “Population Mitotic Cells (%)” value [1] was 68% and 59%, the “Population Normal (%)” value [1] was 90% and 92% and the “Population Pyknosed Nuclei (%)” value [1] was 10% and 13%. The “Population Tubulin-Different-Phenotype (%)” value [1] was 35% and 23%, the “Total Cell Count” value [1] was 458 and 341 and the “Population Apoptotic (%)” value [2] was 45% and 51%. For the same compound, the “Population Fragmented Nuclei (%)” value [2] was 7% and 8%, the “Population Healthy Nuclei (%)” value [2] was 77% and the “Population Hoechst High Intensity Objects (%)” value [2] was 6% and 13%. For the same compound, the “Population Membrane Permeable-Phenotype (%)” value [2] was 0%, the “Population Mitochondria Different-Phenotype (%)” value [2] was 63% and 68% and the “Population Mitotic Cells (%)” value [2] was 54% and 48%. For the same compound, the “Population Normal (%)” value [2] was 93% and 86%, the “Population Pyknosed Nuclei (%)” value [2] was 14% and the “Population Tubulin-Different-Phenotype (%)” value [2] was 41% and 37%. The “Total Cell Count” value [2] was 395 and 357, the “Population Apoptotic (%)” value [3] was 22% and 34% and the “Population Fragmented Nuclei (%)” value [3] was 11% and 7%. The “Population Healthy Nuclei (%)” value [3] was 76% and 83%, the “Population Hoechst High Intensity Objects (%)” value [3] was 7% and 5% and the “Population Membrane Permeable-Phenotype (%)” value [3] was 1% and 0%. For the same compound, the “Population Mitochondria Different-Phenotype (%)” value [3] was 25% and 37%, the “Population Mitotic Cells (%)” value [3] was 77% and 65% and the “Population Normal (%)” value [3] was 92% and 94%. The “Population Pyknosed Nuclei (%)” value [3] was 11% and 9%, the “Population Tubulin-Different-Phenotype (%)” value [3] was 28% and 16% and the “Total Cell Count” value [3] was 612 and 477. The “Population Apoptotic (%)” value [4] was 46%, the “Population Fragmented Nuclei (%)” value [4] was 10% and 12% and the “Population Healthy Nuclei (%)” value [4] was 78%. For the same compound, the “Population Hoechst High Intensity Objects (%)” value [4] was 7% and 11%, the “Population Membrane Permeable-Phenotype (%)” value [4] was 0% and the “Population Mitochondria Different-Phenotype (%)” value [4] was 46% and 55%. The “Population Mitotic Cells (%)” value [4] was 54% and 53%, the “Population Normal (%)” value [4] was 92% and 88% and the “Population Pyknosed Nuclei (%)” value [4] was 10% and 9%. The “Population Tubulin-Different-Phenotype (%)” value [4] was 35% and 31%, the “Total Cell Count” value [4] was 490 and 483 and the “Population Apoptotic (%)” value [5] was 20% and 28%. The “Population Fragmented Nuclei (%)” value [5] was 15% and 13%, the “Population Healthy Nuclei (%)” value [5] was 77% and 81% and the “Population Hoechst High Intensity Objects (%)” value [5] was 4% and 5%. For the same compound, the “Population Membrane Permeable-Phenotype (%)” value [5] was 1%, the “Population Mitochondria Different-Phenotype (%)” value [5] was 15% and 20% and the “Population Mitotic Cells (%)” value [5] was 79% and 71%. For the same compound, the “Population Normal (%)” value [5] was 95% and 94%, the “Population Pyknosed Nuclei (%)” value [5] was 6% and 5% and the “Population Tubulin-Different-Phenotype (%)” value [5] was 15% and 11%. For the same compound, the “Total Cell Count” value [5] was 956 and 703, the “Population Apoptotic (%)” value [6] was 33% and 25% and the “Population Fragmented Nuclei (%)” value [6] was 16% and 18%. The “Population Healthy Nuclei (%)” value [6] was 76% and 75%, the “Population Hoechst High Intensity Objects (%)” value [6] was 7% and 6% and the “Population Membrane Permeable-Phenotype (%)” value [6] was 0% and 1%. For the same compound, the “Population Mitochondria Different-Phenotype (%)” value [6] was 32% and 25%, the “Population Mitotic Cells (%)” value [6] was 66% and 74% and the “Population Normal (%)” value [6] was 92% and 93%. For the same compound, the “Population Pyknosed Nuclei (%)” value [6] was 6% and 5%, the “Population Tubulin-Different-Phenotype (%)” value [6] was 18% and the “Total Cell Count” value [6] was 659 and 731.

In the case of Cc1ccc(-c2c(C(=O)CF)n(CCCO)c3ncnc(N)c23)cc1, the “Population Apoptotic (%)” value [1] is reported as 10.53% and 14.63%, the “Population Fragmented Nuclei (%)” value [1] is reported as 2.38% and 4.08% and the “Population Hoechst High Intensity Objects (%)” value [1] is reported as 0%. For the same compound, the “Population Membrane Permeable-Phenotype (%)” value [1] was 0% and 5.56%, the “Population Mitotic Cells (%)” value [1] was 89.47% and 85.37% and the “Population Normal (%)” value [1] was 100%. The “Population Pyknosed Nuclei (%)” value [1] was 38.78% and 83.67%, the “Total Cell Count” value [1] was 294 and 147 and the “Population Apoptotic (%)” value [2] was 9.68% and 15.93%. The “Population Fragmented Nuclei (%)” value [2] was 5.7% and 4.44%, the “Population Hoechst High Intensity Objects (%)” value [2] was 0.33% and 0% and the “Population Membrane Permeable-Phenotype (%)” value [2] was 1.91% and 0%. For the same compound, the “Population Mitochondria Different-Phenotype (%)” value [2] was 38.22% and 25%, the “Population Mitotic Cells (%)” value [2] was 90.32% and 84.07% and the “Population Normal (%)” value [2] was 99.67% and 100%. The “Population Pyknosed Nuclei (%)” value [2] was 41.61% and 83.7%, the “Population Tubulin-Different-Phenotype (%)” value [2] was 17.83% and 37.5% and the “Total Cell Count” value [2] was 299 and 135. The “Population Apoptotic (%)” value [3] was 6.73% and 15.13%, the “Population Fragmented Nuclei (%)” value [3] was 3.4% and 2.5% and the “Population Hoechst High Intensity Objects (%)” value [3] was 0%. The “Population Membrane Permeable-Phenotype (%)” value [3] was 2.86% and 0%, the “Population Mitochondria Different-Phenotype (%)” value [3] was 14.57% and 8.11% and the “Population Mitotic Cells (%)” value [3] was 93.27% and 84.87%. For the same compound, the “Population Normal (%)” value [3] was 100%, the “Population Tubulin-Different-Phenotype (%)” value [3] was 10.86% and 5.41% and the “Total Cell Count” value [3] was 470 and 160. The “Population Apoptotic (%)” value [4] was 19.61% and 24.07%, the “Population Fragmented Nuclei (%)” value [4] was 2.25% and 2.94% and the “Population Healthy Nuclei (%)” value [4] was 74.77% and 33.53%. For the same compound, the “Population Hoechst High Intensity Objects (%)” value [4] was 0%, the “Population Membrane Permeable-Phenotype (%)” value [4] was 0.9% and 0% and the “Population Mitotic Cells (%)” value [4] was 80.39% and 75.93%. The “Population Normal (%)” value [4] was 100%, the “Population Pyknosed Nuclei (%)” value [4] was 22.97% and 63.53% and the “Population Tubulin-Different-Phenotype (%)” value [4] was 24.4% and 8.77%. For the same compound, the “Total Cell Count” value [4] was 444 and 170, the “Population Fragmented Nuclei (%)” value [5] was 1.92% and 2.58% and the “Population Healthy Nuclei (%)” value [5] was 88.16% and 57.22%. The “Population Hoechst High Intensity Objects (%)” value [5] was 0%, the “Population Membrane Permeable-Phenotype (%)” value [5] was 5.14% and 2.7% and the “Population Mitochondria Different-Phenotype (%)” value [5] was 13.34% and 21.62%. The “Population Mitotic Cells (%)” value [5] was 97.67% and 83.33%, the “Population Normal (%)” value [5] was 100% and the “Population Apoptotic (%)” value [6] was 7.29% and 16.44%. The “Population Fragmented Nuclei (%)” value [6] was 3.41% and 2.51%, the “Population Healthy Nuclei (%)” value [6] was 87.23% and 60.8% and the “Population Hoechst High Intensity Objects (%)” value [6] was 0%. For the same compound, the “Population Membrane Permeable-Phenotype (%)” value [6] was 3.58% and 0.83%, the “Population Mitochondria Different-Phenotype (%)” value [6] was 25.47% and 33.88% and the “Population Mitotic Cells (%)” value [6] was 92.71% and 83.56%. The “Population Normal (%)” value [6] was 100%.
